Measurements as given in ChEMBL document CHEMBL1149585, “Toward the development of chemoprevention agents. Part 1: Design, synthesis, and anti-inflammatory activities of a new class of 2,5-disubstituted-dioxacycloalkanes” (Bioorg Med Chem, 2007).

Columns and labels:
Mus musculus [1] = test: Antiinflammatory activity against xylene-induced ear edema in Kunming mouse assessed as edema weight at 20 mg/kg, po after 2 hrs relative to control; assay type: functional
Summary of the method: (§1)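 Male Kunming mice (groups of 12; n = 11 per table footnote) were dosed orally as a suspension in 0.5% CMC, with CMC vehicle and positive control groups. After 30 min, 0.03 ml xylene went on both surfaces of the right ear, with the left ear as control. Mice were killed 2 h later. 7 mm ear punches were weighed, and edema was taken as right minus left weight. Groups were compared by one-way ANOVA, p < 0.05.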

Mus musculus [2] = test: Toxicity in mouse assessed as tail bleeding time at 200 mg/kg, po after 60 mins; assay type: organism-based; design: dose 200 mg/kg, route oral; settings: in vivo, 1 h
Summary of the method: (§2)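 Male mice (18–22 g) were dosed orally, and bleeding time was recorded before dosing and at each post-dose time. Each mouse was held in a tube with its tail protruding, and a 2 mm tail cut was made. Blood was wiped away with tissue every 30 s until bleeding ceased, and the time was recorded. The comparison group received NS.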

Mus musculus [3] = test: Inhibition of xylene-induced ear edema in Kunming mouse at 20 mg/kg, po after 2 hrs relative to control; assay type: functional; summary of the method: as §1
Mus musculus [4] = test: Toxicity in mouse assessed as tail bleeding time at 200 mg/kg, po after 30 mins; assay type: organism-based; design: dose 200 mg/kg, route oral; settings: in vivo, 0.5 h; summary of the method: as §2
Mus musculus [5] = test: Toxicity in mouse assessed as tail bleeding time at 200 mg/kg, po after 45 mins; assay type: organism-based; design: dose 200 mg/kg, route oral; settings: in vivo, 0.75 h; summary of the method: as §2
Mus musculus [6] = test: Toxicity in mouse assessed as tail bleeding time at 200 mg/kg, po after 90 mins; assay type: organism-based; design: dose 200 mg/kg, route oral; settings: in vivo, 1.5 h; summary of the method: as §2
Mus musculus [7] = test: Antiinflammatory activity against xylene-induced ear edema in Kunming mouse assessed as edema weight at 30 mg/kg, po after 2 hrs relative to control; assay type: functional; summary of the method: as §1
Mus musculus [8] = test: Inhibition of xylene-induced ear edema in Kunming mouse at 30 mg/kg, po after 2 hrs relative to control; assay type: functional; summary of the method: as §1

Structure (SMILES) | Activity (Mus musculus [1]) [mg] | Activity (Mus musculus [2]) [s] | inhibition in vivo at 20 mg/kg (Mus musculus [3]) [%] | Activity (Mus musculus [4]) [s] | Activity (Mus musculus [5]) [s] | Activity (Mus musculus [6]) [s] | further results
O=Cc1ccc(Cl)cc1 | 3.8 |  |  |  |  |  | 
O=Cc1ccc([N+](=O)[O-])cc1 | 3.39 |  |  |  |  |  | 
Cc1ccc(C=O)cc1 | 3.72 |  |  |  |  |  | 
C[C@@H](O)[C@H](CO)NC(=O)c1ccccc1 | 3.32 |  |  |  |  |  | 
O=C(N[C@H](CO)CCCO)c1ccccc1 | 3.38 |  |  |  |  |  | 
O=C(N[C@H]1CO[C@@H](c2ccc(Cl)cc2)OC1)c1ccccc1 |  | 120.9 | 28.5 | 118 | 118.9 | 119.4 | 
O=C(N[C@H]1CO[C@@H](c2cccc([N+](=O)[O-])c2)OC1)c1ccccc1 |  | 119.1 | 42.9 | 119.3 | 118.2 | 120.2 | 
C[C@@H]1O[C@@H](c2ccc(Cl)cc2)OC[C@H]1NC(=O)c1ccccc1 |  | 118.5 | 56.4 | 118.3 | 118.9 | 118.7 | 
C[C@@H]1O[C@@H](c2ccc([N+](=O)[O-])cc2)OC[C@H]1NC(=O)c1ccccc1 |  | 117.2 | 57.4 | 118.4 | 119.2 | 118.9 | 
O=C/C=C/c1ccccc1 | 3.4 |  |  |  |  |  | 
O=C(N[C@H]1CO[C@H](c2ccc(Cl)cc2)OC1)c1ccccc1 |  | 118.7 | 47.4 | 119 | 118.9 | 119.6 | 
O=C(Cc1ccccc1)NC(CO)CO | 3.88 |  |  |  |  |  | 
Cc1ccc([C@H]2OC[C@@H](NC(=O)c3ccccc3)[C@H](C)O2)cc1 |  | 119.8 | 46.1 | 120.9 | 121 | 118.7 | 
C[C@@H]1O[C@@H](c2cccc([N+](=O)[O-])c2)OC[C@H]1NC(=O)c1ccccc1 |  | 117.4 | 42 | 118.9 | 119.2 | 118.3 | 
O=C(NC(CO)CO)c1ccccc1 | 3.25 |  |  |  |  |  | 
O=C(N[C@H]1CO[C@@H](c2ccc([N+](=O)[O-])cc2)OC1)c1ccccc1 |  | 120.6 | 44.2 | 119.4 | 118.7 | 119.4 | 
O=C(N[C@H](CO)CCO)c1ccccc1 | 4.01 |  |  |  |  |  | 
CC(O)C(CO)NC(=O)Cc1ccccc1 (single isomer, unassigned) | 3.35 |  |  |  |  |  | 
O=C(Cc1ccccc1)NC(CO)CCCO (single isomer, unassigned) | 3.53 |  |  |  |  |  | 
O=C(Cc1ccccc1)NC(CO)CCO (single isomer, unassigned) | 3.44 |  |  |  |  |  | 
O=Cc1cccc([N+](=O)[O-])c1 [3-NITROBENZALDEHYDE] | 3.5 |  |  |  |  |  | 
CC(=O)Oc1ccccc1C(=O)O [ASPIRIN] |  |  |  |  |  |  | Activity (Mus musculus [7]): 1.85 mg; inhibition in vivo at 30 mg/kg (Mus musculus [8]): 40.7%
O=Cc1ccccc1 [BENZALDEHYDE] | 3.45 |  |  |  |  |  | 
